For series [1], the target named is T1, Multidrug efflux pump subunit AcrB (Escherichia coli (strain K12)) (UniProt P31224).
T1 sequence (whole entry): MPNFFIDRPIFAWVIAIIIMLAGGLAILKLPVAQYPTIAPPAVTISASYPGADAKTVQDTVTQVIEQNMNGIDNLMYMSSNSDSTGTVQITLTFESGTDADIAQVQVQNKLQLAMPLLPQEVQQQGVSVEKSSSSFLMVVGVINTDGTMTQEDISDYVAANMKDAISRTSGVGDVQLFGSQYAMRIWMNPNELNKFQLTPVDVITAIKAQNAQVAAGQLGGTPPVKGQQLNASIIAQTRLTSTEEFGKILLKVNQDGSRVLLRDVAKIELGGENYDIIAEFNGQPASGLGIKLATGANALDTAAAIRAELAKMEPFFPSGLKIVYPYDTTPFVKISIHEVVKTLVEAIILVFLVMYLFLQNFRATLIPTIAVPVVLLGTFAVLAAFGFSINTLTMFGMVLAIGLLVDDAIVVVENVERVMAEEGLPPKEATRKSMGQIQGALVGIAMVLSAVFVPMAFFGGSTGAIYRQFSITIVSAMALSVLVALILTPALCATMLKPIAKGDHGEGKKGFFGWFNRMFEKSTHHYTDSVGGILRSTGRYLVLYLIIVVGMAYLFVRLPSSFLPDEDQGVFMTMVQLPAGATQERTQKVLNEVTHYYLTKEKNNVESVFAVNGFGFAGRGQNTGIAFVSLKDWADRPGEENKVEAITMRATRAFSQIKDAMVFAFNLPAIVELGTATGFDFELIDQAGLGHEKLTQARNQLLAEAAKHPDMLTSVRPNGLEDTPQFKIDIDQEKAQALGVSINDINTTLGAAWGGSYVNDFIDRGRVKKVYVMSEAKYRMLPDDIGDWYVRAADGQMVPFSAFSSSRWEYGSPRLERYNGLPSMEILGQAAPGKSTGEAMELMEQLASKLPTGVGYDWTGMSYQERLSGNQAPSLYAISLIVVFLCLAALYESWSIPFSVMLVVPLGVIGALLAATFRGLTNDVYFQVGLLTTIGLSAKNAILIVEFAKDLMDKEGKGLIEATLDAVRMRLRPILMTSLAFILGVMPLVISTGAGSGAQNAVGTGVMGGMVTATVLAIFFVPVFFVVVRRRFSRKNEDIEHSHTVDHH
The series can be described thus: Inhibition of AcrB in Escherichia coli BW25113 assessed as potentiation of rifampicin induced antibacterial activity by measuring rifampicin MIC at 128 ug/ml measured after 18 hrs by checkerboard titration method (reference value: 16 ug/ml). Conditions: dose 128.0 µg/ml.

The subject of a further series is Cell membrane. The series can be described thus: Induction of outer membrane permeabilization in wild type Escherichia coli BW25113 assessed as increase in nitrocefin hydrolysis at 128 ug/ml by spectrophotometry analysis. Particulars: dose 128 µg/ml. Summed up: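 Outer-membrane permeability: intact E. coli treated with 10 µM CCCP to block nitrocefin efflux, then exposed to compound. Nitrocefin hydrolysis by periplasmic β-lactamase followed as increasing absorbance at 490 nm over time. Polymyxin B as permeabilizer control, untreated cells as baseline. Duplicate experiments on different days.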

Series [2] addresses T1, Multidrug efflux pump subunit AcrB (Escherichia coli (strain K12)). The series is described as follows: Inhibition of AcrB in Escherichia coli BW25113 assessed as potentiation of chloramphenicol induced antibacterial activity by measuring chloramphenicol MIC at 256 ug/ml measured after 18 hrs by checkerboard titration method (reference value: 8 ug/ml). Conditions: dose 256.0 µg/ml.

Series [3] has the same target. The series is described as follows: Inhibition of AcrB in Escherichia coli BW25113 assessed as potentiation of rifampicin induced antibacterial activity by measuring rifampicin MIC at 16 ug/ml measured after 18 hrs by checkerboard titration method (reference value: 16 ug/ml). Particulars: dose 16.0 µg/ml.
For series [4] the target is unchanged. The series is described as follows: Inhibition of AcrB in Escherichia coli BW25113 assessed as potentiation of erythromycin induced antibacterial activity by measuring erythromycin MIC at 64 ug/ml measured after 18 hrs by checkerboard titration method (reference value: 64 ug/ml). Particulars: dose 64.0 µg/ml.
The target is the same in series [5]. The series can be described thus: Inhibition of AcrB in Escherichia coli BW25113 assessed as potentiation of erythromycin induced antibacterial activity by measuring erythromycin MIC at 32 ug/ml measured after 18 hrs by checkerboard titration method (reference value: 64 ug/ml). Conditions: dose 32.0 µg/ml.
For series [6] the target is unchanged. The series can be described thus: Inhibition of AcrB in Escherichia coli BW25113 assessed as potentiation of tetraphenylphosphonium induced antibacterial activity by measuring tetraphenylphosphonium MIC at 256 ug/ml measured after 18 hrs by checkerboard titration method (reference value: 1024 ug/ml). Conditions: dose 256.0 µg/ml.
The target is the same in series [7]. The series is described as follows: Inhibition of AcrB in Escherichia coli BW25113 assessed as reduction in glucose-induced nile red efflux at 500 uM preincubated for 15 mins followed by nile red addition and incubated for 3 hrs in shaker in presence of CCCP by fluorimetric analysis. Conditions: time 195.0 min. Summed up: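 Wild-type E. coli cells with active AcrB were preloaded with Nile Red, with or without compound, before fluorescence recording began. At 100 sec, 0.2% glucose was added to re-energize the cells and trigger efflux, which was followed by fluorometry. An acrB-deleted isogenic strain served as the maximum-accumulation (no-efflux) reference. Triplicate experiments used different cell batches.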

Series [8] has the same target. The series is described as follows: Inhibition of AcrB in Escherichia coli BW25113 assessed as potentiation of tetraphenylphosphonium induced antibacterial activity by measuring tetraphenylphosphonium MIC at 16 ug/ml measured after 18 hrs by checkerboard titration method (reference value: 1024 ug/ml). Particulars: dose 16.0 µg/ml.
For series [9] the target is unchanged. The series is described as follows: Inhibition of AcrB in Escherichia coli BW25113 assessed as potentiation of chloramphenicol induced antibacterial activity by measuring chloramphenicol MIC at 8 ug/ml measured after 18 hrs by checkerboard titration method (reference value: 8 ug/ml). Particulars: dose 8.0 µg/ml.
Series [10] shares this target. The series can be described thus: Inhibition of AcrB in Escherichia coli BW25113 assessed as potentiation of rifampicin induced antibacterial activity by measuring rifampicin MIC at 8 ug/ml measured after 18 hrs by checkerboard titration method (reference value: 16 ug/ml). Particulars: dose 8.0 µg/ml.
Series [11] has the same target. The series can be described thus: Inhibition of AcrB in Escherichia coli BW25113 assessed as potentiation of tetraphenylphosphonium induced antibacterial activity by measuring tetraphenylphosphonium MIC at 8 ug/ml measured after 18 hrs by checkerboard titration method (reference value: 1024 ug/ml). Conditions: dose 8.0 µg/ml.
The target is the same in series [12]. The series is described as follows: Inhibition of AcrB in Escherichia coli BW25113 assessed as potentiation of erythromycin induced antibacterial activity by measuring erythromycin MIC at 8 ug/ml measured after 18 hrs by checkerboard titration method (reference value: 64 ug/ml). Conditions: dose 8.0 µg/ml.

Calls of active or inactive are those of the source. The rule behind the calls is not given here.

Turning to `Oc1ccc(CCCCc2ccccc2O)cc1O`, the MIC was found to be 16 µg/mL in [1]; 4 µg/mL in series [2]; 16 µg/mL in [3]; 64 µg/mL in series [4]; 64 µg/mL in series [5]; 512 µg/mL in series [6]. Moreover, in series [8], the MIC turned out to be 512 µg/mL. Also, the Activity entry in the series with Cell membrane is listed as “Non-Toxic”. For the same compound, the inhibition entry in series [7] was “Active”.
With `O=C(NCCc1ccc(O)c(O)c1)c1cc(O)c(O)c(O)c1`, the MIC in [9] worked out at 4 µg/mL; in [1], 16 µg/mL; in series [10], 16 µg/mL; in series [11], 1020 µg/mL; in [3], 16 µg/mL; in series [4], 16 µg/mL. In addition, the MIC in series [5] worked out at 32 µg/mL; in [12], 32 µg/mL; in [8], 1020 µg/mL. Further, in the series on Cell membrane, the Activity entry is given as “Non-Toxic”. In addition, the inhibition entry in series [7] was “Active”.
Take `Nc1ccc(C(=O)NCCc2ccc(O)c(O)c2)cc1`: the MIC in [9] is 8 µg/mL; in [1], 16 µg/mL; in [10], 16 µg/mL; in series [11], 1020 µg/mL; in [3], 16 µg/mL; in series [4], 32 µg/mL. Further, the figures for the MIC in series [5], in [12] and in [8] were 32 µg/mL, 64 µg/mL and 1020 µg/mL, respectively. Also, the Activity result in the series on Cell membrane is on record as “Non-Toxic”. Further, in series [7], the inhibition entry was “Active”.
Regarding `Nc1ccccc1C(=O)NCCc1ccc(O)c(O)c1`, the MIC was determined as 8 µg/mL in [9]; 16 µg/mL in series [1]; 16 µg/mL in series [10]; 1020 µg/mL in series [11]; 16 µg/mL in series [3]; 64 µg/mL in series [4]. In addition, the results for the MIC in [5], in series [12] and in series [8] were 64 µg/mL, 64 µg/mL and 1020 µg/mL, respectively. Besides, the Activity result with Cell membrane is recorded as “Non-Toxic”. In addition, in [7], the inhibition result is “Active”.
With `Oc1ccc(CCCc2ccc(O)c(O)c2)cc1O`, the MIC in series [1] stood at 16 µg/mL; in series [2] it was 8 µg/mL; in series [3], 16 µg/mL; in series [4], 32 µg/mL; in series [5], 64 µg/mL; in series [6] it was 512 µg/mL. Further, the MIC in [8] was found to be 1020 µg/mL. In [7], the inhibition result is “Active”.

The values above are taken from ChEMBL document CHEMBL4680134, “Structural optimization of natural product nordihydroguaretic acid to discover novel analogues as AcrB inhibitors” (Eur J Med Chem, 2020).
